KLK7 zymogen act – proKLK7 (human) activation, primary screen | P49862 | purified proKLK7, EDANS-DABCYL substrate fluorescence; 100% is mature enzyme control, 0% vehicle | activation, % at 7 µM | 370,000 tested, 0.9% active;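 active = activation above the mean of all tested compounds plus 3 SD, computed per campaign excluding outliers beyond control limits, cut at about 13% in these data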
NRP1-CendR mod – alters CendR peptide binding to human NRP-1; AID 602438; 360,000 tested, 0.85% active; inhibition, % at 25 µM; FAM-RPARPAR peptide binding to NRP-1, fluorescence polarization; O14786;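 active = inhibition or corrected inhibition above about 18%, plus a signal ratio from 0.5 to 1.5, limit read from the data, passing the limit was not always enough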
Tn7 DDE FP – disrupts Tn7 cyclic peptide binding to fibrin D-Dimer-E complex; P02675; FP displacement of FITC-Tn7 peptide from fibrin DD(E); 0% = median of compound wells per plate; inhibition, % at 8.3 µM; 370,000 tested, 0.13% active; AID 720508;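 active = inhibition above the mean of compounds falling within the control limits plus 3 SD of them, cut at about 14% in these data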;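 also: 0% = plate median of compound wells and 100% = 10 µM Aha-Tn7 peptide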
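Assay system: Human fibrin DD(E) protein | Medium: Tris buffer with calcium and detergent, pH 7.8 | Reagent: 0.1 µM fluorescent Tn7 | Compound dosing: Single point at 8.3 µM | Times: 10 min preincubation, 3 h with tracer, room temperature | Detection: Fluorescence polarization of the labelled Tn7 tracer | Controls: Aha-Tn7 high control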
DDE Tn6 FP inh – DD(E)-Tn6 binding inhibition, primary FP screen. Fibrin DD(E) TRITC-Tn6 fluorescence polarization displacement. inhibition, % at 8.3 µM. 370,000 tested, 0.21% active;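 active = inhibition above a per-campaign cutoff: mean of compounds within control limits plus 3 SD, cut at about 15% in these data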;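 also: 0% = median of all compound wells on the plate and 100% = blocking peptide control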
PLCb3 inh – PLC-beta3 (human) inhibition, primary screen. Q01970. Purified PLC-beta3, fluorogenic substrate, fluorescence. inhibition, % at 12.2 µM. 370,000 tested, 0.18% active. AID 720704; in the data active = inhibition above about 11%;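 also: 0% = median of compound wells on plate and 100% = full blocker control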
Target sequence (Q01970 whole entry, looked up): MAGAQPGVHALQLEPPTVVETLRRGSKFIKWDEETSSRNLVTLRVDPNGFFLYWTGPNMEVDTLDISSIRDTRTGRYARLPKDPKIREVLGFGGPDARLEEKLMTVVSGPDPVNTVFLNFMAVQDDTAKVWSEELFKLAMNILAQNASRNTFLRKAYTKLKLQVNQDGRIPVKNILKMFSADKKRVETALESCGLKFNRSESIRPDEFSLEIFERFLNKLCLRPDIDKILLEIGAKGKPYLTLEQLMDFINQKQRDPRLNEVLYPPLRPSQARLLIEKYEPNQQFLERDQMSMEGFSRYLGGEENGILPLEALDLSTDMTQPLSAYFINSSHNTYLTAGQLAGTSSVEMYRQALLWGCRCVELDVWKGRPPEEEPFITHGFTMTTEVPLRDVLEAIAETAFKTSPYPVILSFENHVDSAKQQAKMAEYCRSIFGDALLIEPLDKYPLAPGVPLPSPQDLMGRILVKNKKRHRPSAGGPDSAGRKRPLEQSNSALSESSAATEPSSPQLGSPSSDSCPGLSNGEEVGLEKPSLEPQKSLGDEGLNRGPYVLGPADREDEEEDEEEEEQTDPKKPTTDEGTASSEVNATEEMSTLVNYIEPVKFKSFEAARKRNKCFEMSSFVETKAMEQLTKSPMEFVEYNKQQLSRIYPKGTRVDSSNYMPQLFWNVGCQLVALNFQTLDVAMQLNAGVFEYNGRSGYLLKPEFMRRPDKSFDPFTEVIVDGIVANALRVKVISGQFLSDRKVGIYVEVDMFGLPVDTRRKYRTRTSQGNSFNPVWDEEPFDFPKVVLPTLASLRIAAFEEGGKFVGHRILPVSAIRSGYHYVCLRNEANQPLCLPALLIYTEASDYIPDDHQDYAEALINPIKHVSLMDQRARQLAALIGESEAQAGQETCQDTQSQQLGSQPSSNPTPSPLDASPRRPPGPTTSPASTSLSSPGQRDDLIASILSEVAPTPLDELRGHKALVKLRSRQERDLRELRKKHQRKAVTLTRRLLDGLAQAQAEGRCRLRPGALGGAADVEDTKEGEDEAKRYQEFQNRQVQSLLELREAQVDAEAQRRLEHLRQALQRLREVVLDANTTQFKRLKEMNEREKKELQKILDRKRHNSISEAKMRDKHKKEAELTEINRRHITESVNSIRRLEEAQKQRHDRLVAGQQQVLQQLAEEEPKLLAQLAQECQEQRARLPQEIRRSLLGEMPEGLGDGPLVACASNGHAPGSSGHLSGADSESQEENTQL
PLCg1 inh – blocks human PLC-gamma1 enzyme activity; P19174; purified PLC-gamma1, fluorogenic substrate, fluorescence; inhibition, % at 12.2 µM; 370,000 tested, 0.84% active; in the data active = inhibition above about 9.5%
An asterisk follows results filed as active. Most compounds without a hit are left out; they make up all but 3% or so of the library.

How did COc1ccc(NC(=O)/C=C/c2cccc(F)c2)cn1 do in these assays?
KLK7 zymogen act: 0; NRP1-CendR mod: 19*; Tn7 DDE FP: 7; DDE Tn6 FP inh: 0; PLCb3 inh: 0; PLCg1 inh: -1

How did COc1ccccc1NS(=O)(=O)c1cc(N/C(=N\S(=O)(=O)c2ccccc2)c2ccc(F)cc2)ccc1Cl do in these assays?
KLK7 zymogen act: 0; NRP1-CendR mod: 34*; Tn7 DDE FP: -1; DDE Tn6 FP inh: 3; PLCb3 inh: -16; PLCg1 inh: 1

How did CNc1cccccc1=S do in these assays?
KLK7 zymogen act: 0; NRP1-CendR mod: 25*; Tn7 DDE FP: 3; DDE Tn6 FP inh: -7; PLCb3 inh: -12; PLCg1 inh: -7

Results for COc1ccc(S(=O)(=O)N(C)CC(=O)N2CCN(C)CC2)cc1Cl ?
KLK7 zymogen act: 1; NRP1-CendR mod: 0; Tn7 DDE FP: 7; DDE Tn6 FP inh: -8; PLCb3 inh: -4; PLCg1 inh: -1

How did COc1ccc(C(=O)Nc2nc3ccccc3[nH]2)cc1OC do in these assays?
KLK7 zymogen act: 0; NRP1-CendR mod: -7; Tn7 DDE FP: -2; DDE Tn6 FP inh: 4; PLCb3 inh: 2; PLCg1 inh: -1

How did COCC#Cc1ccc(CC[C@H]2O[C@H]3CC[C@H](CO)O[C@H]3C[C@H]2n2cc(C(C)(C)O)nn2)cc1 do in these assays?
KLK7 zymogen act: 1; Tn7 DDE FP: 1; DDE Tn6 FP inh: 4; PLCb3 inh: 2; PLCg1 inh: 0

What do the screens show for `COc1cc([N+](=O)[O-])cc(/C=N/NC(=O)C(C)Nc2cccc3ccccc23)c1O` (stereo unspecified)?
KLK7 zymogen act: 6; NRP1-CendR mod: 32*; Tn7 DDE FP: -6; DDE Tn6 FP inh: -1; PLCb3 inh: -18; PLCg1 inh: -11

What do the screens show for `CC(=O)Nc1ccc(S(=O)(=O)NC(C)C(=O)NCC(c2ccco2)N(C)C)cc1` (stereo unspecified)?
KLK7 zymogen act: -1; NRP1-CendR mod: 27*; Tn7 DDE FP: -1; DDE Tn6 FP inh: 7; PLCb3 inh: -22; PLCg1 inh: -21

What do the screens show for `COCCCNC(=O)C[C@H]1C[C@@]2(C(=O)OC)C(=C[C@H](C(C)C)O[C@@H]2C2CC2)N(CCC2=CCCCC2)C1=O`?
KLK7 zymogen act: 0; Tn7 DDE FP: 5; DDE Tn6 FP inh: 6; PLCb3 inh: 5; PLCg1 inh: 1

Results for Cc1ccccc1CS(=O)(=O)c1ccc(C(=O)N2CCOCC2)cc1[N+](=O)[O-] ?
KLK7 zymogen act: 1; NRP1-CendR mod: 12; Tn7 DDE FP: 4; DDE Tn6 FP inh: 5; PLCb3 inh: 3; PLCg1 inh: 0

What do the screens show for `Clc1ccccc1OCCCn1ccnc1`?
KLK7 zymogen act: 0; NRP1-CendR mod: 15; Tn7 DDE FP: 2; DDE Tn6 FP inh: -1; PLCb3 inh: -3; PLCg1 inh: 0

Results for O=c1c(/C=N/OCc2ccc(Cl)cc2Cl)c[nH]n1-c1cccc(Cl)n1 ?
KLK7 zymogen act: -1; NRP1-CendR mod: 7; Tn7 DDE FP: -1; DDE Tn6 FP inh: -5; PLCb3 inh: 1; PLCg1 inh: 2

What do the screens show for `O=c1ccsn1Cc1ccccc1`?
KLK7 zymogen act: 1; NRP1-CendR mod: 28*; Tn7 DDE FP: 2; DDE Tn6 FP inh: -10; PLCb3 inh: 0; PLCg1 inh: -1

How did O=C1NC(Cc2ccccc2)C(=O)N1Cc1ccccc1 (stereo unspecified) do in these assays?
KLK7 zymogen act: 0; NRP1-CendR mod: -2; Tn7 DDE FP: -2; DDE Tn6 FP inh: 5; PLCb3 inh: 1; PLCg1 inh: 1

How did C#CCOCCOCCOCCNc1nc(N2CCN(C(=O)CCCCCCCCCCNC(=O)[C@H]([C@@H](C)CC)n3cc(CCCCN=C(N)N)nn3)CC2)nc(N2CCN(C(=O)CCCCCCCCCCNC(=O)[C@H](CO)n3cc(CCCCCN)nn3)CC2)n1 do in these assays?
NRP1-CendR mod: 28*

How did CCN(CC)CCCNC(=O)c1oc(=O)c2ccccc2c1-c1ccc(C)cc1 do in these assays?
KLK7 zymogen act: 0; Tn7 DDE FP: 3; DDE Tn6 FP inh: -6; PLCb3 inh: -1; PLCg1 inh: -2

How did CC(C)C[C@H](NC1(C(=O)NC2CCCCC2)CCCCC1)C(=O)NCCc1c[nH]c2ccccc12 do in these assays?
Tn7 DDE FP: 0; DDE Tn6 FP inh: -5; PLCb3 inh: -1; PLCg1 inh: 0
